Rows were chosen to be rich in hits. Some 1.6% of all compounds tested hit in one or more screens of this group.
ADAM17 inh – inhibitors of human ADAM17. inhibition, % at 6.95 µM. AID 720648. actives 0.83% (n = 370,000). P78536. recombinant ADAM17, EDANS/DABCYL FRET peptide cleavage;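 active means inhibition above the mean of compounds lying between control limits plus 3 SD, set per campaign, cut at about 8.5% in these data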;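 further: 0% = DMSO-only wells as the low control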
ADAM10 inh – inhibits human ADAM10; O14672; recombinant ADAM10, EDANS/DABCYL FRET peptide cleavage, 3 h; inhibition, % at 7 µM; actives 0.62% (n = 370,000); AID 720582;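 active means inhibition above a per-campaign cutoff equal to the mean of compounds falling between control-based bounds plus 3 SD, cut at about 20% in these data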;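 further: 0% = DMSO wells while the 100% control is not disclosed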
Target sequence (O14672 214-748 limits assumed): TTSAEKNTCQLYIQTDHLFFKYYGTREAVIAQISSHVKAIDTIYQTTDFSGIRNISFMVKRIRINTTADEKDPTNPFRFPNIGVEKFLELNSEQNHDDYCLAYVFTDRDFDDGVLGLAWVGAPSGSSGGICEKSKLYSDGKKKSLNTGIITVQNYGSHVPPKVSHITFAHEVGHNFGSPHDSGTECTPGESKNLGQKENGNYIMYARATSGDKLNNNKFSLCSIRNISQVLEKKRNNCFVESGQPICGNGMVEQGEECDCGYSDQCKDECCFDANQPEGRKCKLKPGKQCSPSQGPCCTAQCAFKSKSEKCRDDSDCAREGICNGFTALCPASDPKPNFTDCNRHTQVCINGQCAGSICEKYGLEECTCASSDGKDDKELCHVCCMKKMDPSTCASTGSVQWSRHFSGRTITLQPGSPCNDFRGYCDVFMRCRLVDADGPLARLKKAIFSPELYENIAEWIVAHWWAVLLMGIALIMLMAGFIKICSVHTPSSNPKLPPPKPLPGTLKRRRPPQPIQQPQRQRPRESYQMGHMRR
DDE Tn7 FP inh – DD(E)-Tn7 binding inhibition, primary FP screen; P02675; FP displacement of FITC-Tn7 peptide from fibrin DD(E); 0% = median of compound wells per plate; inhibition, % at 8.3 µM; actives 0.13% (n = 370,000); AID 720508;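 active means inhibition above the mean of compounds falling within the control limits plus 3 SD of them, cut at about 14% in these data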;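 further: 0% = plate median of compound wells and 100% = 10 µM Aha-Tn7 peptide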
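Assay system: human fibrin DD(E) protein / Input: 2 µM fibrin DD(E) / Benchmarks: high control of 10 µM Aha-Tn7 peptide / Measured by: fluorescence polarization of the labelled Tn7 tracer / Medium: Tris buffer with calcium and detergent, pH 7.8 / Timing: 10 min compound pre-incubation, 3 h probe incubation at room temperature / Repeats: one replicate per compound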
MT1-MMP act inh – MT1-MMP (human) activation inhibition; HT1080 RFP-PRO-GFP cells, GFP/RFP ratio fluorescence, overnight; percent of plate control window, DMSO zero; AID 651647; GFP/RFP ratio change, % at 20 µM; actives 0.061% (n = 360,000);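 active means GFP/RFP ratio change of at least 30% with cell ATP level not reduced by more than half and red fluorescence within 50% of control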
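Test system: HT1080 cells expressing an RFP-PRO-GFP fluorescent reporter construct / Compound dosing: single-point 20 µM compound, 1% DMSO / Schedule: cells overnight before dosing, compound overnight, 37 °C, 5% CO2 / Evaluation: GFP/RFP fluorescence ratio / Control set: DMSO and RFP-L50D-GFP cell wells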
DDE Tn6 FP inh – inhibitors of Tn6 peptide binding to human fibrin DD(E); P02675; Fibrin DD(E) TRITC-Tn6 fluorescence polarization displacement; inhibition, % at 8.3 µM; actives 0.21% (n = 370,000); AID 720509;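 active means inhibition above a per-campaign cutoff: mean of compounds within control limits plus 3 SD, cut at about 15% in these data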;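 further: 0% = median of all compound wells on the plate and 100% = blocking peptide control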
DDE Tn6 FP ctr – counter-screen for inhibitors of Tn6 peptide binding to fibrin DD(E). AID 720621. inhibition, % at 8.3 µM. shares compounds with DDE Tn6 FP inh. actives 2% (n = 680). TRITC-Tn6 fluorescence polarization displacement; 0% = median of compound wells, not DMSO;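 active means inhibition above the mean of test compounds lying between the control limits plus 3 SD of those, cut at about 14% in these data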;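 further: 0% = median of compound wells and 100% = wells with Aha-Tn7 blocking peptide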
DDE Tn6 confirm – confirmation of inhibitors of Tn6 binding to human fibrin DD(E). shares compounds with DDE Tn6 FP inh. FP displacement of TRITC-Tn6 peptide from DD(E); 0% = per-plate median of test wells. inhibition, % at 8.3 µM. actives 10% (n = 680). AID 720631;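 active means inhibition above the mean of compounds lying within the control limits plus 3 SD, cut at about 16% in these data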;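 further: 100% = high control wells holding a competing inhibitor peptide at 10 µM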
* marks the source's active call; other numbers are inactive results; nt = no result shown.

SMILES | ADAM17 inh | ADAM10 inh | DDE Tn7 FP inh | MT1-MMP act inh | DDE Tn6 FP inh | DDE Tn6 FP ctr | DDE Tn6 confirm
Cc1ccc(NC(=O)/C=C/c2ccc([N+](=O)[O-])s2)cc1 | 0 | 1 | 3 | -58 | 18* | -4 | -7
CCOC(=O)[C@@]12CCCC=C1N(CCc1ccc(Cl)cc1)C(=O)[C@H]2CC(=O)NCc1ccc(C)o1 | 4 | 6 | -1 | nt | -6 | nt | nt
C=CCn1c(CC#N)nnc1N1CCOCC1 | 1 | 3 | 5 | 4 | 16* | 3 | 1
CCCC(NC(=O)CNC(=O)C(C)(C)C)C(=O)O (configuration not stated) | -5 | -4 | 3 | -2 | 16* | 3 | 2
CC(=O)Nc1ccc(S(=O)(=O)NCCSCc2c(Cl)cccc2Cl)cc1 | -2 | -1 | -2 | 8 | -4 | nt | nt
COC(=O)C[C@@H]1CC[C@H]2[C@@H](COc3ccc(NC(=O)c4cc(C)on4)cc3C(=O)N2C)O1 | 1 | 1 | -2 | nt | 6 | nt | nt
CC(C)(C)n1nc2c(c1NC(=O)COc1ccc(F)cc1)CS(=O)(=O)C2 | 2 | 1 | 9 | 3 | 16* | -9 | -11
CCN(CC)c1ccc(C(=O)c2ccccc2C(=O)O)c(O)c1 | 3 | 10 | -2 | 11 | 15* | 2 | 15
O=C(Cn1nnc(-c2ccc(N3CCOCC3)cc2)n1)c1ccccc1 | 7 | -3 | -2 | nt | -1 | nt | nt
O=C(N/N=C/c1ccc(C(=O)O)cc1)C(=O)N1CCCCCC1 | -3 | -7 | 7 | 0 | 4 | nt | nt
COc1ccc(NCc2nnc(SCC(=O)NCc3ccco3)n2-c2ccccc2OC)cc1 | -2 | 0 | -7 | -1 | 17* | -3 | -4
CC(C)NC(=O)[C@H](CSCc1ccccc1)N1Cc2ccccc2C1=O | -3 | -6 | 3 | 1 | 1 | nt | nt
CCn1c(CSc2nnc(-c3ccncc3)n2CCOC)nc2cc(C(=O)O)ccc21 | -1 | -2 | 2 | 22 | 19* | -2 | 47*
Cc1ccc(NC(=S)NC(=O)c2ccc(F)cc2)cc1S(=O)(=O)Nc1cccc(Cl)c1 | -1 | 4 | 5 | -2 | -5 | nt | nt
c1ccc2c(c1)ncn2CCC1CCCCC1 | -4 | 4 | 7 | -7 | 18* | 8 | 2
COc1ccc(Nc2oc(COc3ccc(C)cc3)nc2C#N)cc1 | 6 | 20 | 2 | 2 | -4 | nt | nt
c1cc(CNc2ccc3c(c2)OCO3)ccn1 | -19 | -43 | 6 | -11 | 16* | -1 | -3
COc1ccc(S(=O)(=O)NCc2ccc3c(c2)cc(C)n3C)cc1 | -1 | -2 | 0 | 46 | 51* | -4 | -7
CNC(=S)N1N=C(c2ccc(Br)cc2)CC1c1ccc(N(C)C)cc1 (configuration not stated) | 4 | 17 | -2 | -3 | 1 | nt | nt
C#CCCN([C@@H](CC(C)C)C(=O)OC)S(=O)(=O)c1ccc(F)cc1Br | 7 | 12 | -4 | nt | -2 | nt | nt
Cn1nc(-c2ccccc2)c(N2CCCCC2)cc1=O | -2 | -3 | 0 | 1 | 1 | nt | nt
COC(=O)C1CN(Cc2ccccc2)CCS(=O)(=O)N1Cc1ccc(C(F)(F)F)cc1 (configuration not stated) | -1 | -1 | -3 | nt | 6 | nt | nt
CCN(Cc1nc2cc(Cl)ccc2c(=O)[nH]1)C(=O)c1cc(C2CC2)nn1-c1ccccc1 | 4 | -1 | -5 | -5 | 16* | -1 | -16
COc1ccc(-c2nc(-c3ccccn3)nc(N3CCN(C)CC3)c2C#N)cc1 | -2 | -16 | 2 | -3 | 17* | 5 | 0
Cc1ccc(NS(=O)(=O)c2ccc(Cl)c(C(=O)Nc3ccccc3-c3nc4ccccc4[nH]3)c2)cc1C | -13 | -79 | -5 | -12 | 16* | 8 | 3
COc1cccc(CN(C)CC(=O)NC(=O)NCc2ccco2)c1 | 0 | 1 | -5 | 4 | 18* | -3 | -2
COc1ccc(C2C(C(=O)Nc3cccnc3)=C(C)Nc3nc(-c4cccs4)nn32)cc1 (configuration not stated) | -3 | -8 | -6 | 7 | -3 | nt | nt

Screening data: PubChem, several laboratories
